# Source: ChEMBL document CHEMBL1177846, “Benzylidene/2-chlorobenzylidene hydrazides: synthesis, antimicrobial activity, QSAR studies and antiviral evaluation” (Eur J Med Chem, 2010)
# Active and inactive are the calls of the source. The rule behind the calls is not given here.
# System: Influenza B virus
# Assay: Antiviral activity against influenza B virus infected in MDCK cells assessed as inhibition of virus-induced cytopathic effect after 3 days by MTS assay
# Assay type: functional, organism-based
# Conditions: not given
# In short: (§1)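 Confluent cell monolayers were infected with 100 CCID50 of virus and allowed 2 h adsorption at 37 °C. Virus was then removed and serial compound dilutions were added. Cultures were incubated at 37 °C for 3 days, until CPE was complete in the untreated virus control. EC50 was the concentration giving 50% inhibition of virus-induced CPE, by visual score or by MTS formazan cell viability.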
row,SMILES,inhibition
1,O=C(/C=C/c1ccccc1)N/N=C/c1ccccc1,inactive
2,CCCCCCCCCCCCCC(=O)N/N=C/c1ccccc1,inactive
3,O=C(/C=C/c1ccccc1)N/N=C/c1ccccc1Cl,inactive
4,CCCCCCCCCCCCCCCC(=O)N/N=C/c1ccccc1,inactive
5,C/C=C/C=C/C(=O)N/N=C/c1ccccc1,inactive

# System: Human alphaherpesvirus 1
# Assay: Antiviral activity against acyclovir-resistant […] kinase-deficient HSV1 KOS infected in human HEL cells assessed as inhibition of virus-induced cytopathic effect after 3 days by MTS assay
# Assay type: functional, organism-based
# Conditions: not given
# In short: as §1
row,SMILES,inhibition
1,O=C(/C=C/c1ccccc1)N/N=C/c1ccccc1,inactive
2,CCCCCCCCCCCCCC(=O)N/N=C/c1ccccc1,inactive
3,O=C(/C=C/c1ccccc1)N/N=C/c1ccccc1Cl,inactive
4,CCCCCCCCCCCCCCCC(=O)N/N=C/c1ccccc1,inactive
5,C/C=C/C=C/C(=O)N/N=C/c1ccccc1,inactive

# System: Human respirovirus 3
# Assay: Antiviral activity against Parainfluenza 3 virus infected in african green monkey Vero cells assessed as inhibition of virus-induced cytopathic effect after 3 days by MTS assay
# Assay type: functional, organism-based
# Conditions: not given
# In short: as §1
row,SMILES,inhibition
1,O=C(/C=C/c1ccccc1)N/N=C/c1ccccc1,inactive
2,CCCCCCCCCCCCCC(=O)N/N=C/c1ccccc1,inactive
3,O=C(/C=C/c1ccccc1)N/N=C/c1ccccc1Cl,inactive
4,CCCCCCCCCCCCCCCC(=O)N/N=C/c1ccccc1,inactive
5,C/C=C/C=C/C(=O)N/N=C/c1ccccc1,inactive

# System: Candida albicans
# Assay: Antifungal activity against Candida albicans after 48 hrs by serial dilution method
# Assay type: functional
# Conditions: not given
# In short: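 Serial compound dilutions in Sabouraud dextrose broth (tube dilution), incubated 37 °C for 48 h. MIC was read as the lowest concentration with no growth.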
SMILES,MFC,-logMIC
O=C(/C=C/c1ccccc1)N/N=C/c1ccccc1,>0.2 uM/ml,
CCCCCCCCCCCCCC(=O)N/N=C/c1ccccc1,>0.152 uM/ml,
O=C(/C=C/c1ccccc1)N/N=C/c1ccccc1Cl,>0.176 uM/ml,
CCCCCCCCCCCCCCCC(=O)N/N=C/c1ccccc1,>0.139 uM/ml,
C/C=C/C=C/C(=O)N/N=C/c1ccccc1,>0.233 uM/ml,0.93

# System: Vaccinia virus
# Assay: Antiviral activity against Vaccinia virus infected in human HEL cells assessed as inhibition of virus-induced cytopathic effect after 3 days by MTS assay
# Assay type: functional, organism-based
# Conditions: Orthopoxvirus vaccinia
# In short: as §1
row,SMILES,inhibition
1,O=C(/C=C/c1ccccc1)N/N=C/c1ccccc1,inactive
2,CCCCCCCCCCCCCC(=O)N/N=C/c1ccccc1,inactive
3,O=C(/C=C/c1ccccc1)N/N=C/c1ccccc1Cl,inactive
4,CCCCCCCCCCCCCCCC(=O)N/N=C/c1ccccc1,inactive
5,C/C=C/C=C/C(=O)N/N=C/c1ccccc1,inactive

# System: Influenza A virus
# Assay: Antiviral activity against influenza A virus H3N2 infected in MDCK cells assessed as inhibition of virus-induced cytopathic effect after 3 days by MTS assay
# Assay type: functional, organism-based
# Conditions: not given
# In short: as §1
row,SMILES,inhibition
1,O=C(/C=C/c1ccccc1)N/N=C/c1ccccc1,inactive
2,CCCCCCCCCCCCCC(=O)N/N=C/c1ccccc1,inactive
3,O=C(/C=C/c1ccccc1)N/N=C/c1ccccc1Cl,inactive
4,CCCCCCCCCCCCCCCC(=O)N/N=C/c1ccccc1,inactive
5,C/C=C/C=C/C(=O)N/N=C/c1ccccc1,inactive

# System: Mammalian orthoreovirus 1
# Assay: Antiviral activity against Reovirus 1 infected in african green monkey Vero cells assessed as inhibition of virus-induced cytopathic effect after 3 days by MTS assay
# Assay type: functional, organism-based
# Conditions: not given
# In short: as §1
row,SMILES,inhibition
1,O=C(/C=C/c1ccccc1)N/N=C/c1ccccc1,inactive
2,CCCCCCCCCCCCCC(=O)N/N=C/c1ccccc1,inactive
3,O=C(/C=C/c1ccccc1)N/N=C/c1ccccc1Cl,inactive
4,CCCCCCCCCCCCCCCC(=O)N/N=C/c1ccccc1,inactive
5,C/C=C/C=C/C(=O)N/N=C/c1ccccc1,inactive

# System: Vesicular stomatitis virus
# Assay: Antiviral activity against VSV infected in human HEL cells assessed as inhibition of virus-induced cytopathic effect after 3 days by MTS assay
# Assay type: functional, organism-based
# Conditions: not given
# In short: as §1
row,SMILES,inhibition
1,O=C(/C=C/c1ccccc1)N/N=C/c1ccccc1,inactive
2,CCCCCCCCCCCCCC(=O)N/N=C/c1ccccc1,inactive
3,O=C(/C=C/c1ccccc1)N/N=C/c1ccccc1Cl,inactive
4,CCCCCCCCCCCCCCCC(=O)N/N=C/c1ccccc1,inactive
5,C/C=C/C=C/C(=O)N/N=C/c1ccccc1,inactive

# System: Escherichia coli
# Assay: Antibacterial activity against Escherichia coli after 24 hrs by serial dilution method
# Assay type: functional
# Conditions: not given
row,SMILES,MBC
1,O=C(/C=C/c1ccccc1)N/N=C/c1ccccc1,0.05 uM/ml
2,CCCCCCCCCCCCCC(=O)N/N=C/c1ccccc1,>0.152 uM/ml
3,O=C(/C=C/c1ccccc1)N/N=C/c1ccccc1Cl,>0.176 uM/ml
4,CCCCCCCCCCCCCCCC(=O)N/N=C/c1ccccc1,>0.139 uM/ml
5,C/C=C/C=C/C(=O)N/N=C/c1ccccc1,0.058 uM/ml

# System: Felid alphaherpesvirus 1
# Assay: Antiviral activity against Feline herpesvirus 1 infected in […] cells assessed as inhibition of virus-induced cytopathic effect after 3 days by MTS assay
# Assay type: functional, organism-based
# Conditions: not given
# In short: as §1
row,SMILES,inhibition
1,O=C(/C=C/c1ccccc1)N/N=C/c1ccccc1,inactive
2,CCCCCCCCCCCCCC(=O)N/N=C/c1ccccc1,inactive
3,O=C(/C=C/c1ccccc1)N/N=C/c1ccccc1Cl,inactive
4,CCCCCCCCCCCCCCCC(=O)N/N=C/c1ccccc1,inactive
5,C/C=C/C=C/C(=O)N/N=C/c1ccccc1,inactive

# System: Punta Toro virus
# Assay: Antiviral activity against Punta toro virus infected in african green monkey Vero cells assessed as inhibition of virus-induced cytopathic effect after 3 days by MTS assay
# Assay type: functional, organism-based
# Conditions: not given
# In short: as §1
row,SMILES,inhibition
1,O=C(/C=C/c1ccccc1)N/N=C/c1ccccc1,inactive
2,CCCCCCCCCCCCCC(=O)N/N=C/c1ccccc1,inactive
3,O=C(/C=C/c1ccccc1)N/N=C/c1ccccc1Cl,inactive
4,CCCCCCCCCCCCCCCC(=O)N/N=C/c1ccccc1,inactive
5,C/C=C/C=C/C(=O)N/N=C/c1ccccc1,inactive

# System: Feline coronavirus
# Assay: Antiviral activity against Feline caronavirus infected in […] cells assessed as inhibition of virus-induced cytopathic effect after 3 days by MTS assay
# Assay type: functional, organism-based
# Conditions: not given
# In short: as §1
row,SMILES,inhibition
1,O=C(/C=C/c1ccccc1)N/N=C/c1ccccc1,inactive
2,CCCCCCCCCCCCCC(=O)N/N=C/c1ccccc1,inactive
3,O=C(/C=C/c1ccccc1)N/N=C/c1ccccc1Cl,inactive
4,CCCCCCCCCCCCCCCC(=O)N/N=C/c1ccccc1,inactive
5,C/C=C/C=C/C(=O)N/N=C/c1ccccc1,inactive

# System: Human alphaherpesvirus 2
# Assay: Antiviral activity against Herpes simplex virus 2 G infected in human HEL cells assessed as inhibition of virus-induced cytopathic effect after 3 days by MTS assay
# Assay type: functional, organism-based
# Conditions: strain G
# In short: as §1
row,SMILES,inhibition
1,O=C(/C=C/c1ccccc1)N/N=C/c1ccccc1,inactive
2,CCCCCCCCCCCCCC(=O)N/N=C/c1ccccc1,inactive
3,O=C(/C=C/c1ccccc1)N/N=C/c1ccccc1Cl,inactive
4,CCCCCCCCCCCCCCCC(=O)N/N=C/c1ccccc1,inactive
5,C/C=C/C=C/C(=O)N/N=C/c1ccccc1,inactive

# System: Influenza A virus
# Assay: Antiviral activity against influenza A virus H1N1 infected in MDCK cells assessed as inhibition of virus-induced cytopathic effect after 3 days by MTS assay
# Assay type: functional, organism-based
# Conditions: not given
# In short: as §1
row,SMILES,inhibition
1,O=C(/C=C/c1ccccc1)N/N=C/c1ccccc1,inactive
2,CCCCCCCCCCCCCC(=O)N/N=C/c1ccccc1,inactive
3,O=C(/C=C/c1ccccc1)N/N=C/c1ccccc1Cl,inactive
4,CCCCCCCCCCCCCCCC(=O)N/N=C/c1ccccc1,inactive
5,C/C=C/C=C/C(=O)N/N=C/c1ccccc1,inactive

# System: Coxsackievirus B4
# Assay: Antiviral activity against Coxsackie virus B4 infected in african green monkey Vero cells assessed as inhibition of virus-induced cytopathic effect after 3 days by MTS assay
# Assay type: functional, organism-based
# Conditions: not given
# In short: as §1
row,SMILES,inhibition
1,O=C(/C=C/c1ccccc1)N/N=C/c1ccccc1,inactive
2,CCCCCCCCCCCCCC(=O)N/N=C/c1ccccc1,inactive
3,O=C(/C=C/c1ccccc1)N/N=C/c1ccccc1Cl,inactive
4,CCCCCCCCCCCCCCCC(=O)N/N=C/c1ccccc1,inactive
5,C/C=C/C=C/C(=O)N/N=C/c1ccccc1,inactive

# System: Human alphaherpesvirus 1
# Assay: Antiviral activity against Herpes simplex virus 1 KOS infected in human HEL cells assessed as inhibition of virus-induced cytopathic effect after 3 days by MTS assay
# Assay type: functional, organism-based
# Conditions: not given
# In short: as §1
row,SMILES,inhibition
1,O=C(/C=C/c1ccccc1)N/N=C/c1ccccc1,inactive
2,CCCCCCCCCCCCCC(=O)N/N=C/c1ccccc1,inactive
3,O=C(/C=C/c1ccccc1)N/N=C/c1ccccc1Cl,inactive
4,CCCCCCCCCCCCCCCC(=O)N/N=C/c1ccccc1,inactive
5,C/C=C/C=C/C(=O)N/N=C/c1ccccc1,inactive

# System: Sindbis virus
# Assay: Antiviral activity against Simbidis virus infected in african green monkey Vero cells assessed as inhibition of virus-induced cytopathic effect after 3 days by MTS assay
# Assay type: functional, organism-based
# Conditions: not given
# In short: as §1
row,SMILES,inhibition
1,O=C(/C=C/c1ccccc1)N/N=C/c1ccccc1,inactive
2,CCCCCCCCCCCCCC(=O)N/N=C/c1ccccc1,inactive
3,O=C(/C=C/c1ccccc1)N/N=C/c1ccccc1Cl,inactive
4,CCCCCCCCCCCCCCCC(=O)N/N=C/c1ccccc1,inactive
5,C/C=C/C=C/C(=O)N/N=C/c1ccccc1,inactive

# System: Aspergillus niger
# Assay: Antifungal activity against Aspergillus niger after 7 days by serial dilution method
# Assay type: functional
# Conditions: not given
SMILES,-logMIC,MFC
OC(Cn1cncn1)(Cn1cncn1)c1ccc(F)cc1F [FLUCONAZOLE],2.64,
O=C(/C=C/c1ccccc1)N/N=C/c1ccccc1,1.6,>0.2 uM/ml
CCCCCCCCCCCCCC(=O)N/N=C/c1ccccc1,1.24,>0.152 uM/ml
O=C(/C=C/c1ccccc1)N/N=C/c1ccccc1Cl,1.76,>0.176 uM/ml
CCCCCCCCCCCCCCCC(=O)N/N=C/c1ccccc1,0.86,>0.139 uM/ml
C/C=C/C=C/C(=O)N/N=C/c1ccccc1,1.54,>0.233 uM/ml

# System: Staphylococcus aureus
# Assay: Antibacterial activity against Staphylococcus aureus after 24 hrs by serial dilution method
# Assay type: functional
# Conditions: not given
row,SMILES,MBC
1,O=C(/C=C/c1ccccc1)N/N=C/c1ccccc1,>0.2 uM/ml
2,CCCCCCCCCCCCCC(=O)N/N=C/c1ccccc1,>0.152 uM/ml
3,O=C(/C=C/c1ccccc1)N/N=C/c1ccccc1Cl,0.176 uM/ml
4,CCCCCCCCCCCCCCCC(=O)N/N=C/c1ccccc1,>0.139 uM/ml
5,C/C=C/C=C/C(=O)N/N=C/c1ccccc1,>0.233 uM/ml

# System: Bacillus subtilis
# Assay: Antibacterial activity against Bacillus subtilis after 24 hrs by serial dilution method
# Assay type: functional
# Conditions: not given
row,SMILES,MBC
1,O=C(/C=C/c1ccccc1)N/N=C/c1ccccc1,>0.2 uM/ml
2,CCCCCCCCCCCCCC(=O)N/N=C/c1ccccc1,>0.152 uM/ml
3,O=C(/C=C/c1ccccc1)N/N=C/c1ccccc1Cl,0.088 uM/ml
4,CCCCCCCCCCCCCCCC(=O)N/N=C/c1ccccc1,0.139 uM/ml
5,C/C=C/C=C/C(=O)N/N=C/c1ccccc1,>0.233 uM/ml
